The subject of test [1] is Trichoderma reesei. Put plainly: Antifungal activity against Trichoderma reesei assessed as inhibition of fungal growth by agar well diffusion method. It is filed as functional. (In agar diffusion tests the substance spreads into inoculated agar from a disc or well.)
Test [2] has as its system Plasma. Put plainly: Antiplatelet aggregation activity in rabbit platelet-rich plasma assessed as inhibition of arachidonic acid-induced platelet aggregation by turbidimetric based Lumi-aggregometry. In kind it is functional. The following applies: Oryctolagus cuniculus.
Another test has as its system Macrophomina phaseolina. Put plainly: Antifungal activity against Macrophomina phaseolina assessed as inhibition of fungal growth by agar well diffusion method. In kind it is functional.
A further test deals with Escherichia coli. Put plainly: Antibacterial activity against Escherichia coli MTCC 443 assessed as inhibition of bacterial growth incubated for 24 hrs by serial dilution method. In kind it is functional. In a few lines:
(§1)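 MIC found by serial dilution, with ampicillin as positive control. Strains were Gram-negative E. coli MTCC 443 and Gram-positive B. subtilis MTCC 10619. A first agar diffusion screen of all compounds and the control was run at a fixed 100 μg/mL.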

Test [3] has as its system Aspergillus niger. As to the kind of experiment: Antifungal activity against Aspergillus niger assessed as inhibition of fungal growth by agar well diffusion method. It is filed as functional.
A further test deals with Bacillus subtilis. As to the kind of experiment: Antibacterial activity against Bacillus subtilis MTCC 10619 assessed as inhibition of bacterial growth incubated for 24 hrs by serial dilution method. It is filed as functional. In a few lines: as §1
Test [4] has as its system Plasma. As to the kind of experiment: Potency index, ratio of Acetylsalicylic acid IC50 to test compound IC50 for antiplatelet aggregation activity in rabbit platelet-rich plasma assessed as inhibition of arachidonic acid-induced platelet aggregation by turbidimetric aggregometry analysis. In kind it is functional, Oryctolagus cuniculus.
In test [5] the test system is Aspergillus niger. As to the kind of experiment: Potency index, ratio of Ketaconazole MIC to test compound MIC for antifungal activity against Aspergillus niger assessed as inhibition of fungal growth by agar well diffusion method. It is filed as functional.
For test [6], the system named is Trichoderma reesei. As to the kind of experiment: Potency index, ratio of Ketaconazole MIC to test compound MIC for antifungal activity against Trichoderma reesei assessed as inhibition of fungal growth by agar well diffusion method. It is filed as functional.

The results in this text go back to ChEMBL document CHEMBL6121033, “N-Arylsulfonylated C-Homoaporphines as a New Class of Antiplatelet and Antimicrobial Agents” (ACS Med Chem Lett, 2025).

In brackets after ≈: the same amount, converted by molar mass. Activity calls are given as the source filed them. The rule behind the calls is not given here.

For orientation: IC50 means the concentration at which inhibition is half-maximal. For orientation: MIC means the lowest concentration that inhibits growth of the organism. With `COc1cc2c(cc1OC)-c1c(OCc3ccccc3)c(OC)cc3c1C(CC2)N(S(=O)(=O)c1ccc([N+](=O)[O-])cc1)CC3` (stereo not given), the result in the test on Trichoderma reesei [1] was inactive. Moreover, the IC50 in the test with Plasma [2] was found to be 32.7 µg/mL (≈ 53 µM). The MIC in the test on Macrophomina phaseolina is 12.5 µg/mL (≈ 20.3 µM); in the test on Escherichia coli, 50 µg/mL (≈ 81.1 µM); with Aspergillus niger [3] it was 25 µg/mL (≈ 40.5 µM); with Bacillus subtilis, 12.5 µg/mL (≈ 20.3 µM).

`COc1cc2c(cc1OC)-c1c(OC)c(OC)cc3c1C(CC2)N(S(=O)(=O)c1cccc(C(F)(F)F)c1)CC3` (stereo not given): in the test with Trichoderma reesei [1], the outcome was inactive. Besides, in the test on Plasma [2], the IC50 came to 9.6 µg/mL (≈ 17 µM). The MIC is 12.5 µg/mL (≈ 22.2 µM) in the test with Macrophomina phaseolina, 25 µg/mL (≈ 44.4 µM) with Escherichia coli, 25 µg/mL (≈ 44.4 µM) in the test on Aspergillus niger [3] and 100 µg/mL (≈ 177 µM) with Bacillus subtilis. The Ratio in the test with Plasma [4] is listed as ~3.

Regarding `COc1cc2c(cc1OC)-c1c(OC)c(OC)cc3c1C(CC2)N(S(=O)(=O)c1ccc([N+](=O)[O-])cc1)CC3` (stereo not given), the outcome in the test with Trichoderma reesei [1], with Escherichia coli and in the test with Bacillus subtilis was inactive. Further, the IC50 with Plasma [2] was 30 µg/mL (≈ 55.5 µM). The MIC is 12.5 µg/mL (≈ 23.1 µM) in the test with Macrophomina phaseolina and 50 µg/mL (≈ 92.5 µM) in the test with Aspergillus niger [3].

For `CC(=O)Oc1ccccc1C(=O)O` [ASPIRIN], the IC50 in the test with Plasma [2] was 21.3 µg/mL (≈ 118 µM).

With `CC1(C)S[C@@H]2[C@H](NC(=O)[C@H](N)c3ccccc3)C(=O)N2[C@H]1C(=O)O` [AMPICILLIN], the MIC is 12.5 µg/mL (≈ 35.8 µM) in the test with Escherichia coli and 25 µg/mL (≈ 71.5 µM) in the test with Bacillus subtilis.

With `COc1cc2c(cc1OC)-c1c(OC)c(OC)cc3c1C(CC2)N(S(=O)(=O)c1cccc(C)c1)CC3` (stereo not given), the MIC stood at 12.5 µg/mL (≈ 24.5 µM) with Trichoderma reesei [1], 6.25 µg/mL (≈ 12.3 µM) in the test with Escherichia coli, 12.5 µg/mL (≈ 24.5 µM) in the test on Aspergillus niger [3] and 25 µg/mL (≈ 49.1 µM) with Bacillus subtilis. For the same compound, the IC50 in the test with Plasma [2] was 12.7 µg/mL (≈ 24.8 µM). The outcome in the test with Macrophomina phaseolina was inactive. Besides, the Ratio was 1 with Aspergillus niger [5] and ~3 in the test on Plasma [4].

Regarding `COc1cc2c(cc1OC)-c1c(OC)c(OC)cc3c1C(CC2)N(S(=O)(=O)c1ccc(C(C)(C)C)cc1)CC3` (stereo not given), in the test with Trichoderma reesei [1], the outcome was inactive. Moreover, the IC50 in the test with Plasma [2] amounted to 36.7 µg/mL (≈ 66.4 µM). The MIC with Macrophomina phaseolina amounted to 6.25 µg/mL (≈ 11.3 µM); in the test on Escherichia coli, 3.12 µg/mL (≈ 5.66 µM); in the test with Aspergillus niger [3], 100 µg/mL (≈ 181 µM); in the test with Bacillus subtilis, 12.5 µg/mL (≈ 22.7 µM).

In the case of `CC(=O)N1CCN(c2ccc(OCC3COC(Cn4ccnc4)(c4ccc(Cl)cc4Cl)O3)cc2)CC1` (stereo not given) [KETOCONAZOLE], the MIC stood at 6.25 µg/mL (≈ 11.8 µM) with Trichoderma reesei [1], 12.5 µg/mL (≈ 23.5 µM) in the test with Macrophomina phaseolina and 12.5 µg/mL (≈ 23.5 µM) in the test on Aspergillus niger [3].

For `COc1cc2c(cc1OC)-c1c(OCc3ccccc3)c(OC)cc3c1C(CC2)N(S(=O)(=O)c1ccc(C(C)(C)C)cc1)CC3` (stereo not given), the outcome in the test on Trichoderma reesei [1], in the test on Macrophomina phaseolina and in the test with Bacillus subtilis was inactive. The IC50 with Plasma [2] worked out at 35 µg/mL (≈ 55.7 µM). In addition, the Ratio with Aspergillus niger [5] is 1. The figures for the minimum inhibitory concentration (MIC) in the test with Escherichia coli and with Aspergillus niger [3] were 6.25 µg/mL (≈ 9.96 µM) and 12.5 µg/mL (≈ 19.9 µM), respectively.

In the case of `COc1cc2c(cc1OC)-c1c(OC)c(OCc3ccccc3)cc3c1C(CC2)N(S(=O)(=O)c1ccc([N+](=O)[O-])cc1)CC3` (stereo not given), the MIC is 6.25 µg/mL (≈ 10.1 µM) with Trichoderma reesei [1], 12.5 µg/mL (≈ 20.3 µM) with Macrophomina phaseolina, 12.5 µg/mL (≈ 20.3 µM) in the test on Escherichia coli and 50 µg/mL (≈ 81.1 µM) in the test with Aspergillus niger [3]. The IC50 with Plasma [2] was found to be 30 µg/mL (≈ 48.6 µM). In addition, the Ratio with Trichoderma reesei [6] came to 1. Besides, the result in the test with Bacillus subtilis was inactive.

In the case of `COc1cc2c(cc1OC)-c1c(OC)c(OCc3ccccc3)cc3c1C(CC2)N(S(=O)(=O)c1cccc(C)c1)CC3` (stereo not given), the MIC in the test on Trichoderma reesei [1] was determined as 25 µg/mL (≈ 42.7 µM); in the test with Macrophomina phaseolina it was 50 µg/mL (≈ 85.4 µM); with Escherichia coli it was 50 µg/mL (≈ 85.4 µM); with Bacillus subtilis, 25 µg/mL (≈ 42.7 µM). Moreover, the IC50 in the test on Plasma [2] worked out at 10.5 µg/mL (≈ 17.9 µM). Moreover, the outcome in the test on Aspergillus niger [3] was inactive. In the test with Plasma [4], the “Ratio IC50” value was >2.

For `COc1cc2c(cc1OC)-c1c(OCc3ccccc3)c(OC)cc3c1C(CC2)N(S(=O)(=O)c1ccccc1)CC3` (stereo not given), the result in the test with Trichoderma reesei [1], with Macrophomina phaseolina, in the test on Escherichia coli and in the test with Bacillus subtilis was inactive. For the same compound, the half-inhibitory concentration (IC50) in the test on Plasma [2] was 12.7 µg/mL (≈ 22.1 µM). For the same compound, in the test with Aspergillus niger [3], the MIC is 6.25 µg/mL (≈ 10.9 µM). Further, the Ratio in the test with Plasma [4] is listed as ~3.

For the compound `COc1cc2c(cc1OC)-c1c(OC)c(OCc3ccccc3)cc3c1C(CC2)N(S(=O)(=O)c1ccc(C(C)(C)C)cc1)CC3` (stereo not given), the MIC stood at 50 µg/mL (≈ 79.6 µM) in the test with Trichoderma reesei [1], 25 µg/mL (≈ 39.8 µM) in the test with Macrophomina phaseolina, 6.25 µg/mL (≈ 9.96 µM) in the test with Aspergillus niger [3] and 25 µg/mL (≈ 39.8 µM) in the test with Bacillus subtilis. In the test with Plasma [2], the IC50 came to 35 µg/mL (≈ 55.7 µM). Moreover, in the test with Escherichia coli, the outcome was inactive.

Consider `COc1cc2c(cc1OC)-c1c(OCc3ccccc3)c(OC)cc3c1C(CC2)N(S(=O)(=O)c1cccc(C)c1)CC3` (stereo not given), for which the MIC in the test on Trichoderma reesei [1] was 12.5 µg/mL (≈ 21.3 µM); with Macrophomina phaseolina it was 25 µg/mL (≈ 42.7 µM); in the test on Escherichia coli it was 3.12 µg/mL (≈ 5.34 µM); in the test with Aspergillus niger [3], 12.5 µg/mL (≈ 21.3 µM); in the test with Bacillus subtilis it was 3.12 µg/mL (≈ 5.34 µM). Further, the IC50 in the test with Plasma [2] worked out at 12.7 µg/mL (≈ 21.6 µM). Further, the Ratio in the test on Aspergillus niger [5] is 1; in the test with Plasma [4], ~3.

On to `COc1cc2c(cc1OC)-c1c(OC)c(OCc3ccccc3)cc3c1C(CC2)N(S(=O)(=O)c1cccc(C(F)(F)F)c1)CC3` (stereo not given), for which the MIC in the test with Trichoderma reesei [1], with Escherichia coli and with Bacillus subtilis was 6.25 µg/mL (≈ 9.77 µM) throughout. Moreover, the IC50 with Plasma [2] is 7 µg/mL (≈ 10.9 µM). Besides, the outcome in the test with Macrophomina phaseolina and in the test on Aspergillus niger [3] was inactive. Besides, the Ratio in the test on Trichoderma reesei [6] turned out to be 1. In the test on Plasma [4], the “Ratio IC50” value came out at 3.

Consider `COc1cc2c(cc1OC)-c1c(OCc3ccccc3)c(OC)cc3c1C(CC2)N(S(=O)(=O)c1cccc(C(F)(F)F)c1)CC3` (stereo not given), for which the MIC stood at 25 µg/mL (≈ 39.1 µM) with Trichoderma reesei [1]; 12.5 µg/mL (≈ 19.5 µM) in the test with Macrophomina phaseolina; 6.25 µg/mL (≈ 9.77 µM) in the test with Escherichia coli; 25 µg/mL (≈ 39.1 µM) in the test on Aspergillus niger [3]; 25 µg/mL (≈ 39.1 µM) in the test with Bacillus subtilis. For the same compound, the IC50 with Plasma [2] is 8 µg/mL (≈ 12.5 µM). Moreover, the Ratio in the test with Plasma [4] is ~3.

Take `COc1cc2c(cc1OC)-c1c(OC)c(OC)cc3c1C(CC2)N(S(=O)(=O)c1ccccc1)CC3` (stereo not given): the outcome in the test on Trichoderma reesei [1] and in the test on Macrophomina phaseolina was inactive. Further, the IC50 in the test with Plasma [2] turned out to be 15 µg/mL (≈ 30.3 µM). Further, the MIC in the test on Escherichia coli amounted to 12.5 µg/mL (≈ 25.2 µM); in the test with Aspergillus niger [3] it was 25 µg/mL (≈ 50.4 µM); in the test on Bacillus subtilis, 50 µg/mL (≈ 101 µM). Moreover, the Ratio in the test on Plasma [4] was ~3.

With `COc1cc2c(cc1OC)-c1c(OC)c(OCc3ccccc3)cc3c1C(CC2)N(S(=O)(=O)c1ccccc1)CC3` (stereo not given), the result with Trichoderma reesei [1], with Macrophomina phaseolina, in the test with Escherichia coli and in the test on Aspergillus niger [3] was inactive. Moreover, in the test on Plasma [2], the IC50 was 14.7 µg/mL (≈ 25.6 µM). In addition, the MIC in the test on Bacillus subtilis worked out at 12.5 µg/mL (≈ 21.9 µM). For the same compound, in the test with Plasma [4], the Ratio is ~3.
